Results taken from ChEMBL document CHEMBL3352770, “Click chemistry inspired synthesis and bioevaluation of novel triazolyl derivatives of osthol as potent cytotoxic agents” (Eur J Med Chem, 2014).

Tests used:
Assay type in all cases: functional, cell-based
[1] = Cytotoxicity against human PC3 cells after 24 hrs by MTT assay; conditions: PC-3, 24 h
Method in brief: (§1)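 Cells kept in DMEM with 10% foetal calf serum, penicillin and streptomycin, at 37 °C under 5% CO2. For assays serum lowered to 3%. Cells treated with test material at 0.04–60 µM for 24 h, then MTT (250 µg/mL) for 3 h. Formazan OD read at 570 nm. IC50 by non-linear regression, mean of triplicates. BEZ-235 as positive control.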

[2] = tested on: COLO 205; assay: Cytotoxicity against human COLO205 cells after 24 hrs by MTT assay; conditions: COLO 205, 24 h; method in brief: as §1
[3] = Cytotoxicity against human HCT116 cells after 24 hrs by MTT assay; conditions: HCT-116, 24 h; method in brief: as §1
[4] = tested on: A-431; assay: Cytotoxicity against human A431 cells after 24 hrs by MTT assay; conditions: A-431, 24 h; method in brief: as §1
[5] = tested on: T47D; assay: Cytotoxicity against human T47D cells after 24 hrs by MTT assay; method in brief: as §1
[6] = Cytotoxicity against human NCI-H322 cells after 24 hrs by MTT assay; conditions: NCI-H322, 24 h; method in brief: as §1
[7] = tested on: A549; assay: Cytotoxicity against human A549 cells after 24 hrs by MTT assay; conditions: A549, 24 h; method in brief: as §1

| SMILES | IC50 [1] [µM] | IC50 [2] [µM] | IC50 [3] [µM] | IC50 [4] [µM] | IC50 [5] [µM] | IC50 [6] [µM] | IC50 [7] [µM] |
| --- | --- | --- | --- | --- | --- | --- | --- |
| COc1ccc(/C=C\C(=O)O)c(OCc2cn(-c3ccccc3C(=O)N3CCC(O)C3)nn2)c1CC=C(C)C (centres undefined) | 36.2 | 25.4 | 32 | 31.5 | 13.4 | – | – |
| COc1ccc(/C=C\C(=O)O)c(OCc2cn(-c3ccc(C#N)cc3)nn2)c1CC=C(C)C | – | 32 | 21 | 23 | 10.2 | 18.6 | 42.2 |
| COc1ccc(/C=C\C(=O)O)c(OCc2cn(-c3ccccc3)nn2)c1CC=C(C)C | 35 | 32.3 | 26 | 21.2 | 34.1 | 29.2 | 40.5 |
| COc1ccc(/C=C\C(=O)O)c(OCc2cn(-c3ccccc3I)nn2)c1CC=C(C)C | – | – | 23.1 | 32.7 | – | 42.3 | 2.2 |
| COc1ccc(/C=C\C(=O)O)c(OCc2cn(-c3ccc(NC(=O)c4ccccc4)cc3)nn2)c1CC=C(C)C | – | 20.3 | 16.4 | 21.2 | 23.3 | 17.2 | 42.7 |
| COc1ccc2ccc(=O)oc2c1CC=C(C)C [OSTHOLE] | 24.8 | > 60 | 30.2 | 23.2 | 42.4 | 30.9 | 46.2 |
| COc1ccccc1-n1cc(COc2c(/C=C\C(=O)O)ccc(OC)c2CC=C(C)C)nn1 | – | 12.2 | 32.2 | 32.6 | – | 41.5 | 43 |
| COc1ccc(/C=C\C(=O)O)c(OCc2cn(P(=O)(Oc3ccccc3)Oc3ccccc3)nn2)c1CC=C(C)C | 36.2 | – | 35.5 | 43.3 | 30.6 | – | – |
| COc1ccc(/C=C\C(=O)O)c(OCc2cn(-c3ccc4c(c3)OCO4)nn2)c1CC=C(C)C | 32 | – | 20.4 | 23.1 | 13.2 | 22.7 | 19.4 |
| COc1ccc(/C=C\C(=O)O)c(OCc2cn(CC(O)c3ccccc3)nn2)c1CC=C(C)C (centres undefined) | 14.2 | 43 | 45.3 | – | 17.3 | 35.4 | – |
| COc1ccc(/C=C\C(=O)O)c(OCc2cn(-c3ccc(NC(C)=O)cc3)nn2)c1CC=C(C)C | – | 22.6 | – | 23.4 | 17.4 | 45.7 | – |
| COc1ccc(/C=C\C(=O)O)c(OCc2cn(-c3ccccc3F)nn2)c1CC=C(C)C | 24.2 | 14.5 | – | 12.4 | 11 | 45.6 | – |
